In brackets after ≈: the same amount, converted by molar mass.
Tests used:
Type in all cases: functional
Streptococcus pneumoniae [1] = experiment: Minimum inhibitory concentration against Streptococcus pneumoniae 5649 efflux
How it was run: (§1)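 MICs were determined by agar dilution following National Committee for Clinical Laboratory Standards recommendations. Values are in µg/mL.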

Staphylococcus aureus [2] = experiment: Minimum inhibitory concentration against Staphylococcus aureus A 5278 MLSB-c; how it was run: as §1
[3] = Minimum inhibitory concentration against Streptococcus pyogenes 930MLSB; how it was run: as §1
Staphylococcus aureus [4] = experiment: Minimum inhibitory concentration against Staphylococcus aureus ATCC 6538PEry-S; conditions: ATCC 6538P; how it was run: as §1
[5] = Minimum inhibitory concentration against Streptococcus pyogenes EES 61 Ery-S; how it was run: as §1
[6] = Minimum inhibitory concentration against Haemophilus influenzae DILL Amp-R; how it was run: as §1
[7] = Minimum inhibitory concentration against Streptococcus pyogenes PIU2548 efflux; how it was run: as §1
Streptococcus pneumoniae [8] = experiment: Minimum inhibitory concentration against Streptococcus pneumoniae ATCC 6303 Ery-S; how it was run: as §1
Staphylococcus aureus [9] = experiment: Minimum inhibitory concentration against Staphylococcus aureus A 5177 MLSB-i; how it was run: as §1
[10] = Minimum inhibitory concentration against Streptococcus pneumoniae 5737 MLSB; how it was run: as §1

Row | Compound | MIC (Streptococcus pneumoniae [1]) [µg/mL] | MIC (Staphylococcus aureus [2]) [µg/mL] | MIC [3] [µg/mL] | MIC (Staphylococcus aureus [4]) [µg/mL] | MIC [5] [µg/mL] | MIC [6] [µg/mL] | MIC [7] [µg/mL] | MIC (Streptococcus pneumoniae [8]) [µg/mL] | MIC (Staphylococcus aureus [9]) [µg/mL] | MIC [10] [µg/mL]
1 | CC[C@H]1OC(=O)[C@H](C)C(=O)[C@H](C)[C@@H](O[C@@H]2O[C@H](C)C[C@H](N(C)C)[C@H]2O)[C@](C)(OCCNCc2ccccc2)C[C@@H](C)C(=O)[C@H](C)[C@H]2NC(=O)O[C@@]21C | 2 (≈ 2.73 µM) | > 100 | > 128 | 0.2 (≈ 0.273 µM) | 0.03 (≈ 0.041 µM) | 2 (≈ 2.73 µM) | 2 (≈ 2.73 µM) | 0.03 (≈ 0.041 µM) | 0.39 (≈ 0.533 µM) | > 128
2 | CC[C@H]1OC(=O)[C@H](C)C(=O)[C@H](C)[C@@H](O[C@@H]2O[C@H](C)C[C@H](N(C)C)[C@H]2O)[C@](C)(OCCNCCCCc2ccccc2)C[C@@H](C)C(=O)[C@H](C)[C@H]2NC(=O)O[C@@]21C | 2 (≈ 2.58 µM) | > 100 | > 128 | 0.39 (≈ 0.504 µM) | 0.125 (≈ 0.161 µM) | 4 (≈ 5.17 µM) | 2 (≈ 2.58 µM) | 0.03 (≈ 0.0388 µM) | 0.2 (≈ 0.258 µM) | 16 (≈ 20.7 µM)
3 | CC[C@H]1OC(=O)[C@H](C)C(=O)[C@H](C)[C@@H](O[C@@H]2O[C@H](C)C[C@H](N(C)C)[C@H]2O)[C@](C)(OCCNCc2ccnc3ccccc23)C[C@@H](C)C(=O)[C@H](C)[C@@H](O)[C@]1(C)O | 0.5 (≈ 0.66 µM) | > 100 | > 128 | 3.1 (≈ 4.09 µM) | 0.25 (≈ 0.33 µM) | 32 (≈ 42.2 µM) | 4 (≈ 5.28 µM) | 0.25 (≈ 0.33 µM) | 3.1 (≈ 4.09 µM) | > 128
4 | CC[C@H]1OC(=O)[C@H](C)C(=O)[C@H](C)[C@@H](O[C@@H]2O[C@H](C)C[C@H](N(C)C)[C@H]2O)[C@](C)(OC/C=C/c2cnc3ccccc3c2)C[C@@H](C)C(=O)[C@H](C)[C@H]2N(OC)C(=O)O[C@]12C | 0.5 (≈ 0.628 µM) | > 100 | 64 (≈ 80.4 µM) | 0.1 (≈ 0.126 µM) | 0.03 (≈ 0.0377 µM) | 8 (≈ 10.1 µM) | 0.5 (≈ 0.628 µM) | 0.06 (≈ 0.0754 µM) | 0.1 (≈ 0.126 µM) | 64 (≈ 80.4 µM)
5 | CC[C@H]1OC(=O)[C@H](C)C(=O)[C@H](C)[C@@H](O[C@@H]2O[C@H](C)C[C@H](N(C)C)[C@H]2O)[C@](C)(OC/C=C/c2cnc3sccc3c2)C[C@@H](C)C(=O)[C@H](C)[C@H]2NC(=O)O[C@@]21C | 0.25 (≈ 0.324 µM) | > 100 | 4 (≈ 5.18 µM) | 0.05 (≈ 0.0648 µM) | 0.008 (≈ 0.0104 µM) | 2 (≈ 2.59 µM) | 0.25 (≈ 0.324 µM) | 0.004 (≈ 0.00518 µM) | 0.05 (≈ 0.0648 µM) | 0.5 (≈ 0.648 µM)
6 | C=CCO[C@]1(C)C[C@@H](C)C(=O)[C@H](C)[C@H]2N(C)C(=O)O[C@]2(C)[C@@H](CC)OC(=O)[C@H](C)C(=O)[C@H](C)[C@H]1O[C@@H]1O[C@H](C)C[C@H](N(C)C)[C@H]1O | 0.5 (≈ 0.766 µM) | > 100 | > 128 | 6.2 (≈ 9.5 µM) | 0.5 (≈ 0.766 µM) | > 128 | 2 (≈ 3.06 µM) | 0.5 (≈ 0.766 µM) | 6.2 (≈ 9.5 µM) | > 128
7 | CC[C@H]1OC(=O)[C@H](C)C(=O)[C@H](C)[C@@H](O[C@@H]2O[C@H](C)C[C@H](N(C)C)[C@H]2O)[C@](C)(OC/C=C/c2cncc3ccccc23)C[C@@H](C)C(=O)[C@H](C)[C@H]2NC(=O)O[C@@]21C | 0.25 (≈ 0.326 µM) | > 100 | 8 (≈ 10.4 µM) | 0.1 (≈ 0.131 µM) | 0.004 (≈ 0.00522 µM) | 2 (≈ 2.61 µM) | 0.125 (≈ 0.163 µM) | 0.004 (≈ 0.00522 µM) | 0.1 (≈ 0.131 µM) | 64 (≈ 83.6 µM)
8 | CC[C@H]1OC(=O)[C@H](C)C(=O)[C@H](C)[C@@H](O[C@@H]2O[C@H](C)C[C@H](N(C)C)[C@H]2O)[C@](C)(OCCNCCCc2ccccc2)C[C@@H](C)C(=O)[C@H](C)[C@H]2NC(=O)O[C@@]21C | 0.5 (≈ 0.658 µM) | > 100 | 64 (≈ 84.2 µM) | 0.2 (≈ 0.263 µM) | 0.03 (≈ 0.0395 µM) | 4 (≈ 5.26 µM) | 2 (≈ 2.63 µM) | 0.03 (≈ 0.0395 µM) | 0.2 (≈ 0.263 µM) | 16 (≈ 21.1 µM)

From ChEMBL document CHEMBL1134286, “Novel erythromycin derivatives with aryl groups tethered to the C-6 position are potent protein synthesis inhibitors and active against multidrug-resistant respiratory pathogens” (J Med Chem, 2001)
